Measurements gathered from unrelated publications.
Each line is one published result; the experiments were not run side by side.
Organism: Severe acute respiratory syndrome coronavirus 2

| SMILES | assay | test system | setting | IC50 |
| --- | --- | --- | --- | --- |
| COc1ccc([C@@H]2Sc3ccccc3N(CCN(C)C)C(=O)[C@@H]2OC(C)=O)cc1 | viral replication, inhibitor | Vero C1008 |  | > 45 µM |
| CCOC(=O)N1CCC(=C2c3ccc(Cl)cc3CCc3cccnc32)CC1 | viral replication, inhibitor | Huh-7 |  | > 2 µM |
| CCCCCOc1ccc(-c2ccc(-c3ccc(C(=O)N[C@H]4C[C@@H](O)[C@@H](O)NC(=O)[C@@H]5[C@@H](O)[C@@H](C)CN5C(=O)[C@H]([C@@H](C)O)NC(=O)[C@H]([C@H](O)[C@@H](O)c5ccc(O)cc5)NC(=O)[C@@H]5C[C@@H](O)CN5C(=O)[C@H]([C@@H](C)O)NC4=O)cc3)cc2)cc1 | viral replication, inhibitor | Vero | 24 h | 5.4 mg/L |
| Nc1nc(S[C@@H]2O[C@H](CO)[C@H](O)[C@H](O)[C@H]2O)[nH]c(=S)c1C(=O)Nc1ccccc1 | viral replication | Vero C1008 | 72 h | 18.5 µM |
| CCN(CC)CCNC(=O)c1cc(Cl)c(N)cc1OC | viral replication, inhibitor | Huh-7 |  | 0.468 µM |
| COc1ccc(NC(=O)c2c(N)nc(S[C@@H]3O[C@H](COC(C)=O)[C@@H](OC(C)=O)[C@H](OC(C)=O)[C@H]3OC(C)=O)[nH]c2=S)cc1 | viral replication | Vero C1008 | 72 h | 169 µM |
| OC(c1cc(C(F)(F)F)nc2c(C(F)(F)F)cccc12)C1CCCCN1 (stereo not drawn) | viral replication, inhibitor | Vero C1008 |  | 7.11 µM |
| CC(C)[N+]1(C)[C@@H]2CC[C@H]1C[C@@H](OC(=O)C(CO)c1ccccc1)C2 (stereo partly drawn) | viral replication, inhibitor | Huh-7 |  | 0.056 µM |
| Cc1ccc(NC(=O)c2c(N)nc(S[C@@H]3O[C@H](CO)[C@H](O)[C@H](O)[C@H]3O)[nH]c2=S)cc1 | viral replication | Vero C1008 | 72 h | 34 µM |
| CCN(CCO)CCCC(C)Nc1ccnc2cc(Cl)ccc12 (stereo not drawn) | viral replication, inhibitor | Vero C1008 |  | 9.21 µM |
| CC(=O)OC[C@H]1O[C@@H](Sc2nc(N)c(C(=O)Nc3ccccc3)c(=S)[nH]2)[C@H](OC(C)=O)[C@@H](OC(C)=O)[C@H]1OC(C)=O | viral replication | Vero C1008 | 72 h | 86 µM |
| CCC(CC)COC(=O)[C@H](C)N[P@](=O)(OC[C@H]1O[C@@](C#N)(c2ccc3c(N)ncnn23)[C@H](O)[C@@H]1O)Oc1ccccc1 | viral replication, inhibitor | Calu-3 | 40 h | 0.389 µM |
| COc1cc2c(cc1OC)CN(CCc1ccc(NC(=O)c3cccc4c(=O)c5cccc(OC)c5[nH]c34)cc1)CC2 | viral replication | Vero C1008 |  | 0.575 µM |
| O=C(Nc1ccc([N+](=O)[O-])cc1Cl)c1cc(Cl)ccc1O | viral replication, inhibitor | Huh-7 |  | 0.142 µM |
| CC(=O)OC[C@H]1O[C@@H](Sc2nc(N)c(C(=O)Nc3ccc(Cl)cc3)c(=S)[nH]2)[C@H](OC(C)=O)[C@@H](OC(C)=O)[C@@H]1OC(C)=O | viral replication | Vero C1008 | 72 h | 77.4 µM |
| CC[C@@H]1C[C@]1(NC(=O)[C@@H]1C[C@@H]2CN1C(=O)[C@H](C(C)(C)C)NC(=O)OCC(C)(C)CCCCc1cccc3c1CN(C3)C(=O)O2)C(=O)NS(=O)(=O)C1CC1 | viral replication | HEK-293T |  | 3 µM |
| C=C1C(=O)[C@@]23[C@H](O)C[C@@H]4C(C)(C)C(=O)CC[C@@]4(C)[C@@H]2CC[C@@H]1[C@H]3O | viral replication, inhibitor | Calu-3 | 40 h | 2.9 µM |
| CCN(CC)CCO[C@H]1CC[C@@]2(C)C(=CC[C@@H]3[C@@H]2CC[C@]2(C)C(=O)CC[C@@H]32)C1 | viral replication | Vero C1008 |  | 2.4 µM |
| COc1c(C)c2c(c(O)c1C/C=C(\C)CCC(=O)OCCN1CCOCC1)C(=O)OC2 | viral replication, inhibitor | Calu-3 | 40 h | 2.15 µM |
| CN(C)CCCN1c2ccccc2Sc2ccc(Cl)cc21 | viral replication, inhibitor | Vero C1008 |  | 3.14 µM |
| CCN(CC)CCOc1ccc2c(c1)C(=O)c1cc(OCCN(CC)CC)ccc1-2 | viral replication, inhibitor | Vero | 24 h | 79.2 µM |
| Fc1ccc([C@@H]2CCNC[C@H]2COc2ccc3c(c2)OCO3)cc1 | viral replication | Vero C1008 |  | 3.55 µM |
| CCCC(CCC)C(=O)O | viral replication, inhibitor | Huh-7 |  | > 2 µM |
| CC(C)C(=O)OCC(=O)[C@@]12O[C@H](C3CCCCC3)O[C@@H]1C[C@H]1[C@@H]3CCC4=CC(=O)C=C[C@]4(C)[C@H]3[C@@H](O)C[C@@]12C | viral replication | VeroE6/TMPRSS2 |  | 8 µM |

| SMILES | assay | test system | setting | IC50 |
| --- | --- | --- | --- | --- |
| CCCCc1oc2ccc(NS(C)(=O)=O)cc2c1C(=O)c1ccc(OCCCN(CCCC)CCCC)cc1 | viral replication, inhibitor | Vero C1008 |  | 1.5 µM |
| CCN(CC)CCCC(C)Nc1ccnc2cc(Cl)ccc12 (stereo not drawn) | viral replication, inhibitor | Vero C1008 |  | 1.38 µM |
| COc1ccc2c(O[C@@H]3C[C@H]4C(=O)N[C@]5(C(=O)NS(=O)(=O)C6CC6)C[C@H]5/C=C\CCCCN(C)C(=O)[C@@H]4C3)cc(-c3nc(C(C)C)cs3)nc2c1C | viral replication | HEK-293T |  | 2.3 µM |
| CCN(CC)CCOc1ccc(C(O)(Cc2ccc(Cl)cc2)c2ccc(C)cc2)cc1 (stereo not drawn) | viral replication | Vero C1008 |  | 0.759 µM |
| CC(C)(C)CC(C)(C)c1ccc(O)c(Cc2ccc(Cl)cc2Cl)c1 | viral replication, inhibitor | Calu-3 | 40 h | 3.26 µM |
| CCOP(=O)(OCC)N1C/C(=C\c2ccccc2)C(=O)C2(C1)C(c1ccccc1)CN(C)C21C(=O)Nc2ccc(Cl)cc21 (stereo not drawn) | viral replication, inhibitor | Vero C1008 | 72 h | 10.4 µM |
| Nc1nc2nc[nH]c2c(=S)[nH]1 | viral replication, inhibitor | Huh-7 |  | 0.178 µM |
| COc1c(O)cc2oc(-c3ccccc3)cc(=O)c2c1O | viral replication, inhibitor | Vero C1008 |  | 15.1 µM |
| Cc1cccc(C)c1OCC(=O)N[C@@H](Cc1ccccc1)[C@@H](O)C[C@H](Cc1ccccc1)NC(=O)[C@H](C(C)C)N1CCCNC1=O | viral replication, inhibitor | Vero C1008 |  | 7.79 to 12 µM |
| COc1ccc2c(c1)[C@]13CCCC[C@@H]1[C@H](C2)N(C)CC3 | viral replication, inhibitor | A549-ACE2 |  | 4.17 µM |
| CC[C@H](C)[C@H]1C(=O)N2CCC[C@H]2C(=O)O[C@H](C(C)(C)C)C[C@@H](C)C[C@H](O)[C@H](C)C2=N[C@@H](CCC(=O)N[C@@H](Cc3ccc(OC)cc3)C(=O)N(C)[C@@H](C)C(=O)N1C)CS2 | viral replication, inhibitor | Vero C1008 |  | 0.17 µM |
| CC(CN1c2ccccc2Sc2ccccc21)N(C)C (stereo not drawn) | viral replication, inhibitor | A549-ACE2 |  | 0.575 µM |
| CC(C)N1CCN(c2ccc(OCC3COC(Cn4cncn4)(c4ccc(Cl)cc4Cl)O3)cc2)CC1 (stereo not drawn) | viral replication, inhibitor | Vero C1008 |  | 11.9 µM |
| COc1cc2c(cc1OC)C(=O)C(CC1CCN(Cc3ccccc3)CC1)C2 (stereo not drawn) | viral replication, inhibitor | A549-ACE2 |  | 7.76 µM |
| CCC(CC)COC(=O)[C@H](C)N[P@](=O)(OC[C@H]1O[C@@](C#N)(c2ccc3c(N)ncnn23)[C@H](O)[C@@H]1O)Oc1ccccc1 | plaque formation, inhibitor | Vero C1008 |  | 0.19 µM |
| Nc1nc(S[C@@H]2O[C@H](CO)[C@H](O)[C@H](O)[C@H]2O)[nH]c(=S)c1C(=O)Nc1ccc(Cl)cc1 | viral replication | Vero C1008 | 72 h | 15.4 µM |
| CC(C)(C)[C@@H]1NC(=O)O[C@@H]2CCC[C@H]2OC/C=C/C(F)(F)c2nc3ccccc3nc2O[C@@H]2C[C@@H](C(=O)N[C@]3(C(=O)NS(=O)(=O)C4(C)CC4)C[C@H]3C(F)F)N(C2)C1=O | viral replication | HEK-293T |  | > 50 µM |
| N=C(N)NCCN1CCCCCCC1 | viral replication, inhibitor | Huh-7 |  | > 2 µM |
| CC(C)(C)[C@]1(O)CCN2C[C@H]3c4ccccc4CCc4cccc(c43)[C@@H]2C1 | viral replication | Vero C1008 |  | 6.17 µM |
| COc1cc(Nc2c(C#N)cnc3cc(OCCCN4CCN(C)CC4)c(OC)cc23)c(Cl)cc1Cl | viral replication, inhibitor | Huh-7 |  | 0.02 µM |
| CC[C@H](C)C[C@H](C)CCCCCCCCC(=O)N[C@H]1C[C@@H](O)[C@@H](NCCN)NC(=O)[C@@H]2[C@@H](O)CCN2C(=O)[C@H]([C@H](O)CCN)NC(=O)[C@H]([C@H](O)[C@@H](O)c2ccc(O)cc2)NC(=O)[C@@H]2C[C@@H](O)CN2C(=O)[C@H]([C@@H](C)O)NC1=O | viral replication, inhibitor | Vero | 24 h | > 200 mg/L |
| C[C@H](Nc1nc(N2CCNCC2)nc2ccccc12)c1ccccc1 | cytopathic effect | Vero C1008 | 72 h | 10 µM |
| Nc1c2ccccc2nc2ccccc12 | viral replication, inhibitor | Calu-3 | 40 h | 4.44 µM |
| Cc1cccc(/C=N/Nc2cc(N3CCOCC3)nc(OCCc3ccccn3)n2)c1 | viral replication, inhibitor | Vero C1008 |  | 0.012 µM |
